Data: paper PMC3060938 (Clinical cancer research : an official journal of the …, 2011)
Values joined by “and” are separate entries in the source; they are usually repeats but may differ in a detail not shown here. Equal values may be shown once.

Legend:
HSP90 [1] = experiment: Western blotting of HSP72, CDK4 and LCK in patients' PBMC; type: in vivo, human
Summary of the method: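 Blood drawn pre-dose, at end of infusion and 1, 8, 24, 48 and 96 h post-dose, plus 24 h after the fifth weekly infusion. PBMC isolated by Ficoll-Hypaque and stored at −80°C. Lysates blotted for HSP72, CDK4 and LCK, with GAPDH as loading control. Each time-point visually compared with pre-treatment and scored 0-5 against a positive control.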

[2] = Phase I dose escalation of weekly IV 17-DMAG: toxicity; type: in vivo, human
Summary of the method: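 Weekly 1-h IV infusion, continuous, in 4-week cycles, of drug diluted to 0.1-1.0 mg/mL in 0.9% saline or 5% dextrose. Accelerated titration escalation from 2.5 mg/m2, up to 106 mg/m2. AEs graded by NCI-CTCAE v3.0. DLT assessed over the first 28 days. Cohorts expanded to 6 after DLT. MAD defined as ≥2/6 with DLT; MTD as the prior level with ≤1/6.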

[3] = Plasma pharmacokinetics of 17-DMAG by HPLC-MS, non-compartmental analysis; type: in vivo, human
Summary of the method: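 Sampled in course 1: pre-dose, at 30 and 60 min into the 1-h infusion, then 5 min to 96 h after infusion end. Heparinised blood held on ice, spun 252g for 5 min at 4°C, plasma kept at −80°C. Drug measured by validated HPLC-MS. Non-compartmental analysis with constant infusion input. Dose proportionality of AUC and Cmax assessed by linear regression.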

advanced solid tumors = experiment: Tumor response; type: in vivo, human
HSP72 = HSP72 in PBMC and plasma by ELISA; type: in vivo, human
Summary of the method: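 Human patients with advanced solid tumours received a weekly 1-h IV infusion of the test compound, given at 0.1-1.0 mg/mL in 0.9% saline or 5% dextrose. Blood was drawn pre-dose and 24 h post-dose. PBMC were Ficoll-Hypaque separated and stored at −80 °C. HSP72 was measured in PBMC (fmole/μg protein) and plasma (fmole/ml). Each cohort's mean change was compared with the first cohort's by one-tailed t-test (p ≤ 0.05).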

HSP90 [4] = experiment: Western blotting of HSP72, CDK4 and ERBB2 in paired tumor biopsies; type: in vivo, human
Summary of the method: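 Tumour biopsies were taken before and 24 h after the first weekly 1-h IV dose, snap frozen and stored at −80 °C; five paired biopsies per cohort were planned. Lysates were western blotted for HSP72, CDK4 and ERBB2, with GAPDH loading control and HT29 positive control. Each band was scored 0-5 against pre-treatment; a one-point change counted. Signature: HSP72 induction plus CDK4 and/or ERBB2 depletion. Two blinded assessors verified results.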

[5] = tested on: NCI 60 human tumor cell line panel; conditions: read-out: Mean IC50, no reference given; cited from earlier work

**Q.** What does the source list for `CO[C@H]1/C=C\C=C(/C)C(=O)NC2=CC(=O)C(NCCN(C)C)=C(C[C@@H](C)C[C@H](OC)[C@H](O)[C@@H](C)/C=C(\C)[C@@H]1OC(N)=O)C2=O` [17-DMAG, 17-dimethylaminoethylamino-17-demethoxygeldanamycin]?
**A.** Dose at which transient HSP72 induction (< 24 hours) was detected in PBMCs (HSP90 [1]): ≥ 5 mg/m^2; Dose at which CDK4 depletion was demonstrated in PBMC (HSP90 [1]; some patients): ≥ 80 mg/m^2; Treatment related death ([2]; 106mg/m^2): one treatment related death; Patients with dose limiting toxicity (DLT) ([2]; 106 mg/m^2 weekly IV): 2/4; ALP (hepatic), adverse events related to 17-DMAG ([2]; Grade 1): 2; ALT (hepatic), adverse events related to 17-DMAG ([2]; Grade 1): 2; AST (hepatic), adverse events related to 17-DMAG ([2]; Grade 1): 4; Alopecia, adverse events related to 17-DMAG ([2]; Grade 1): 2; Anorexia, adverse events related to 17-DMAG ([2]; Grade 1): 1; Blurred vision, adverse events related to 17-DMAG ([2]; Grade 1): 2; Dehydration, adverse events related to 17-DMAG ([2]; Grade 1): 1; Depression, adverse events related to 17-DMAG ([2]; Grade 1): 1; Diarrhea, adverse events related to 17-DMAG ([2]; Grade 1): 5; Dizziness, adverse events related to 17-DMAG ([2]; Grade 1): 1; Dry eye, adverse events related to 17-DMAG ([2]; Grade 1): 1; Dry mouth, adverse events related to 17-DMAG ([2]; Grade 1): 3; Eosinophilia, adverse events related to 17-DMAG ([2]; Grade 1): 1; Fever, adverse events related to 17-DMAG ([2]; Grade 1): 2; Hand foot syndrome, adverse events related to 17-DMAG ([2]; Grade 1): 1; Heartburn, adverse events related to 17-DMAG ([2]; Grade 1): 1; High protein, adverse events related to 17-DMAG ([2]; Grade 1): 1; Hypergylcaemia, adverse events related to 17-DMAG ([2]; Grade 1): 2; Hypertension, adverse events related to 17-DMAG ([2]; Grade 1): 3; Hyperuricaemia, adverse events related to 17-DMAG ([2]; Grade 1): 1; Hypocalcaemia, adverse events related to 17-DMAG ([2]; Grade 1): 1; Hypokalaemia, adverse events related to 17-DMAG ([2]; Grade 1): 2; Hyponatraemia, adverse events related to 17-DMAG ([2]; Grade 1): 3; Limb edema, adverse events related to 17-DMAG ([2]; Grade 1): 2; Low eosinophils, adverse events related to 17-DMAG ([2]; Grade 1): 1; Low hematocrit, adverse events related to 17-DMAG ([2]; Grade 1): 1; Low red cell count, adverse events related to 17-DMAG ([2]; Grade 1): 1; Low urea, adverse events related to 17-DMAG ([2]; Grade 1): 1; Lymphopenia, adverse events related to 17-DMAG ([2]; Grade 1): 2; Muscle spasm, adverse events related to 17-DMAG ([2]; Grade 1): 1; Nausea, adverse events related to 17-DMAG ([2]; Grade 1): 5; Neuropathy, adverse events related to 17-DMAG ([2]; Grade 1): 1; Nightmares, adverse events related to 17-DMAG ([2]; Grade 1): 1; Ocular surface disease, adverse events related to 17-DMAG ([2]; Grade 1): 2; Oliguria, adverse events related to 17-DMAG ([2]; Grade 1): 1; Pain, Abdomen, adverse events related to 17-DMAG ([2]; Grade 1): 1; Pain, Headache, adverse events related to 17-DMAG ([2]; Grade 1): 1; Pain, Joint, adverse events related to 17-DMAG ([2]; Grade 1): 5; Pain, Limb, adverse events related to 17-DMAG ([2]; Grade 1): 1; Pain, Myalgia, adverse events related to 17-DMAG ([2]; Grade 1): 2; Proteinuria, adverse events related to 17-DMAG ([2]; Grade 1): 3; Raised CK, adverse events related to 17-DMAG ([2]; Grade 1): 1; Raised amylase, adverse events related to 17-DMAG ([2]; Grade 1): 1; Raised bilirubin (hepatic), adverse events related to 17-DMAG ([2]; Grade 1): 1; Raised leucocytes, adverse events related to 17-DMAG ([2]; Grade 1): 1; Raised neutrophils, adverse events related to 17-DMAG ([2]; Grade 1): 2; Rash, adverse events related to 17-DMAG ([2]; Grade 1): 1; Sinus tachycardia, adverse events related to 17-DMAG ([2]; Grade 1): 1; Thrombocytopenia, adverse events related to 17-DMAG ([2]; Grade 1): 3; Vivid dreams, adverse events related to 17-DMAG ([2]; Grade 1): 1; Voice change, adverse events related to 17-DMAG ([2]; Grade 1): 1; Vomiting, adverse events related to 17-DMAG ([2]; Grade 1): 2; Weight loss, adverse events related to 17-DMAG ([2]; Grade 1): 1; ALP (hepatic), adverse events related to 17-DMAG ([2]; Grade 2): 1; ALT (hepatic), adverse events related to 17-DMAG ([2]; Grade 2): 1; Anorexia, adverse events related to 17-DMAG ([2]; Grade 2): 1; Blurred vision, adverse events related to 17-DMAG ([2]; Grade 2): 2; Diarrhea, adverse events related to 17-DMAG ([2]; Grade 2): 1; Dry eye, adverse events related to 17-DMAG ([2]; Grade 2): 2; Eye (herpes simplex), adverse events related to 17-DMAG ([2]; Grade 2): 1; Fatigue, adverse events related to 17-DMAG ([2]; Grade 2): 2; Fever, adverse events related to 17-DMAG ([2]; Grade 2): 1; Keratitis, adverse events related to 17-DMAG ([2]; Grade 2): 2; Nausea, adverse events related to 17-DMAG ([2]; Grade 2): 1; Pain, Joint, adverse events related to 17-DMAG ([2]; Grade 2): 2; Vomiting, adverse events related to 17-DMAG ([2]; Grade 2): 4; ALT (hepatic), adverse events related to 17-DMAG ([2]; Grade 3): 1; AST (hepatic), adverse events related to 17-DMAG ([2]; Grade 3): 1; Acidosis, adverse events related to 17-DMAG ([2]; Grade 3): 1; Creatinine, adverse events related to 17-DMAG ([2]; Grade 3): 1; Dehydration, adverse events related to 17-DMAG ([2]; Grade 3): 1; Diarrhea, adverse events related to 17-DMAG ([2]; Grade 3): 1; Fatigue, adverse events related to 17-DMAG ([2]; Grade 3): 1; Hyponatraemia, adverse events related to 17-DMAG ([2]; Grade 3): 1; Lymphopenia, adverse events related to 17-DMAG ([2]; Grade 3): 1; Thrombocytopenia, adverse events related to 17-DMAG ([2]; Grade 3): 1; γGT (hepatic), adverse events related to 17-DMAG ([2]; Grade 3): 1; AST (hepatic), adverse events related to 17-DMAG ([2]; Grade 4): 1; Hypotension, adverse events related to 17-DMAG ([2]; Grade 4): 1; Renal failure, adverse events related to 17-DMAG ([2]; Grade 5): 1; Tolerability ([2]; doses ≤ 80mg/m^2): well tolerated; Maximum tolerated dose (MTD) ([2]; weekly IV, patients with advanced solid tumors): 80 mg/m^2; Recommended Phase II dose ([2]; weekly, IV): 80 mg/m^2; Half life ([3]; dose 40.0 mg/m^2, 1 hr IV infusion, 3 patients): 21.5 ± 4.3 (19.7) hr; Half life ([3]; dose 80.0 mg/m^2, 1 hr IV infusion, 8 patients): 27.8 ± 7.1 (25.4) hr; Cmax ([3]; human, intravenous, 80 mg/m2): 2680 nM; Vd ([3]; human, intravenous, 80 mg/m2): 385 L; clearance ([3]; human, intravenous, 80 mg/m2): 315 mL/min; AUC ([3]; human, iv, 2.5 mg/m^2): 0.581 ± 0.236 µM·h; Cmax ([3]; human, iv, 2.5 mg/m^2): 64.1 ± 19.7 nM; clearance ([3]; human, iv, 2.5 mg/m^2): 218 mL/min; half-life ([3]; human, iv, 2.5 mg/m^2): 25.2 ± 12.9 h; AUC ([3]; human, iv, 5 mg/m^2): 0.864 ± 0.651 µM·h; Cmax ([3]; human, iv, 5 mg/m^2): 85.4 ± 55.2 nM; clearance ([3]; human, iv, 5 mg/m^2): 858 mL/min; half-life ([3]; human, iv, 5 mg/m^2): 18.4 ± 7.5 h; AUC ([3]; human, iv, 20 mg/m^2): 3.73 ± 2.04 µM·h; Cmax ([3]; human, iv, 20 mg/m^2): 480 ± 176 nM; clearance ([3]; human, iv, 20 mg/m^2): 345 mL/min; half-life ([3]; human, iv, 20 mg/m^2): 28.7 ± 14.2 h; AUC ([3]; human, iv, 40 mg/m^2): 6.51 ± 3.22 µM·h; Cmax ([3]; human, iv, 40 mg/m^2): 957 ± 248 nM; clearance ([3]; human, iv, 40 mg/m^2): 322 mL/min; AUC ([3]; human, iv, 80 mg/m^2): 12.7 ± 2.87 µM·h; Cmax ([3]; human, iv, 80 mg/m^2): 2680 ± 1320 nM; clearance ([3]; human, iv, 80 mg/m^2): 315 mL/min; AUC ([3]; human, iv, 106 mg/m^2): 32.3 ± 16.3 µM·h; Cmax ([3]; human, iv, 106 mg/m^2): 3750 ± 1370 nM; clearance ([3]; human, iv, 106 mg/m^2): 213 mL/min; half-life ([3]; human, iv, 106 mg/m^2): 24.7 ± 1.8 h; Time on treatment before PD (advanced solid tumors; patient with CRPC and complete response, 5mg/m^2 escalated to 20mg/m^2): 124 weeks; Best tumor response (advanced solid tumors; patient with CRPC, 5mg/m^2 escalated to 20mg/m^2, confirmed by CT and PSA): complete response; Time on study with stable disease (advanced solid tumors; patient with CRPC, 20mg/m^2): 59 weeks; Time on study with stable disease (advanced solid tumors; patient with chondrosarcoma, 5mg/m^2 escalated to 20mg/m^2): 28 weeks; Time on study with stable disease (advanced solid tumors; patient with clear cell renal cancer, 80mg/m^2): 76 weeks; Time on treatment before PD (advanced solid tumors; patient with metastatic melanoma and partial response, 40mg/m^2): 159 weeks; Best tumor response (advanced solid tumors; patient with metastatic melanoma, 40mg/m^2): partial response; Patients with progressive disease (PD) (advanced solid tumors; twenty patients evaluable, all dose levels): Nine; Mean plasma HSP72 change between dose levels (HSP72; 24 hours after 17-DMAG, compared with first dose cohort): did not differ; Dose at which HSP72 induction was detected in PBMC (HSP72; ELISA (DELFIA), 24 hours after 17-DMAG): ≥ 20 mg/m^2; Mean HSP72 plasma level post 17-DMAG (HSP72; all other patients (without DLT)): 86 ± 140 fmol/mL; Highest HSP72 plasma levels post 17-DMAG (HSP72; the 2 patients with DLT (106 mg/m^2), individual values): 1250 fmol/mL and 5610 fmol/mL; HSP90 inhibition in tumor (HSP90 [4]; 106 mg/m^2, single set of samples): confirmed; Patients with HSP90 inhibition detected in tumor (HSP90 [4]; 24 hrs after 80mg/m^2): 3/5; Tumors with HSP72 induced (HSP90 [4]; 24 hrs after 80mg/m^2): 4/5; Tumors with client protein depletion (CDK4 or ERBB2) (HSP90 [4]; 24 hrs after 80mg/m^2): 3/5; IC50 [5]: 63 nM
